Calls of active or inactive are those of the source. The calls are words filed in the database; no cut-off is given here.
How the values were obtained:
[1] = molecular target: T1, Reduced folate transporter (Homo sapiens) (UniProt P41440); assay: Inhibition of human RFC-mediated [3H]MTX transport in Chinese hamster PC43-10 cells at 10 uM; type: cell-based
T1 sequence (whole entry): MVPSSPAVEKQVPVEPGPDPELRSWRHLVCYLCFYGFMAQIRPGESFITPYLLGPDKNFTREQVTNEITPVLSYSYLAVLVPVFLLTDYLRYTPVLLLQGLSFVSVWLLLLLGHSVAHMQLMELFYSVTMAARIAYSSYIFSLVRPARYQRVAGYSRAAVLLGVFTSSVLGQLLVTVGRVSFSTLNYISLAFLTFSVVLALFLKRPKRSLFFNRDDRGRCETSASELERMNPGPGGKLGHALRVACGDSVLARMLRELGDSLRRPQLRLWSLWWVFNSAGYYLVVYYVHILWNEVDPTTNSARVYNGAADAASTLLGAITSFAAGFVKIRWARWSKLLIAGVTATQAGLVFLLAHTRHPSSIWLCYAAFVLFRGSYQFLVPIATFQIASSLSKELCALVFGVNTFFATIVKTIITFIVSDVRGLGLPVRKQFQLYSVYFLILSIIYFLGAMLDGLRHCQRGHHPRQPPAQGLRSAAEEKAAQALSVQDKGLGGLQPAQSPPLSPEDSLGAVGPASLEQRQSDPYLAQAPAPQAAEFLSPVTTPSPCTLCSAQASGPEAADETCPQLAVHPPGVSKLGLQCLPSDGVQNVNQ

[2] = Antiproliferative activity against human FRbeta expressing Chinese hamster D4 cells in presence of folic acid; conditions: Cricetulus griseus
[3] = molecular target: Folate receptor beta (Homo sapiens) (UniProt P14207); assay: Displacement of [3H]folic acid from human FRbeta in Chinese hamster D4 cells; type: cell-based
Summary of the method: (§1)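 Cells were acid-stripped (pH 3.5 acetate buffer) and washed in ice-cold HEPES-buffered saline, pH 7.4. They were then incubated 15 min at 0°C with 50 nM [3H]folic acid (0.5 Ci/mmol) and a range of unlabeled ligand concentrations. Bound label was normalized to Lowry protein. […] Mean of 3 experiments.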

[4] = molecular target: Folate receptor alpha (Homo sapiens) (UniProt P15328); assay: Displacement of [3H]folic acid from human FRalpha in Chinese hamster RT16 cells; type: cell-based; summary of the method: as §1
[5] = molecular target: T1, Reduced folate transporter (Homo sapiens); assay: Inhibition of human RFC-mediated [3H]MTX transport expressed in Chinese hamster PC43-10 cells; type: cell-based; design: concentration or dose not given beside the values; conditions: concentration not given here
[6] = system: R2; assay: Antiproliferative activity against human RFC expressing Chinese hamster R2 cells
[7] = system: KB; assay: Antiproliferative activity against human RFC and FRalpha expressing human KB cells in presence of folic acid
[8] = Antiproliferative activity against human RFC expressing Chinese hamster PC43-10 cells; conditions: Cricetulus griseus
[9] = system: IGROV-1; assay: Antiproliferative activity against human RFC and FRalpha expressing human IGROV1 cells in presence of folic acid
[10] = Antiproliferative activity against human FRalpha expressing Chinese hamster RT16 cells in presence of folic acid; conditions: Cricetulus griseus
[11] = molecular target: T2, Trifunctional purine biosynthetic protein adenosine-3 (Mus musculus, UniProt Q64737); assay: Inhibition of mouse recombinant GARFTase
T2 sequence (Q64737 whole entry): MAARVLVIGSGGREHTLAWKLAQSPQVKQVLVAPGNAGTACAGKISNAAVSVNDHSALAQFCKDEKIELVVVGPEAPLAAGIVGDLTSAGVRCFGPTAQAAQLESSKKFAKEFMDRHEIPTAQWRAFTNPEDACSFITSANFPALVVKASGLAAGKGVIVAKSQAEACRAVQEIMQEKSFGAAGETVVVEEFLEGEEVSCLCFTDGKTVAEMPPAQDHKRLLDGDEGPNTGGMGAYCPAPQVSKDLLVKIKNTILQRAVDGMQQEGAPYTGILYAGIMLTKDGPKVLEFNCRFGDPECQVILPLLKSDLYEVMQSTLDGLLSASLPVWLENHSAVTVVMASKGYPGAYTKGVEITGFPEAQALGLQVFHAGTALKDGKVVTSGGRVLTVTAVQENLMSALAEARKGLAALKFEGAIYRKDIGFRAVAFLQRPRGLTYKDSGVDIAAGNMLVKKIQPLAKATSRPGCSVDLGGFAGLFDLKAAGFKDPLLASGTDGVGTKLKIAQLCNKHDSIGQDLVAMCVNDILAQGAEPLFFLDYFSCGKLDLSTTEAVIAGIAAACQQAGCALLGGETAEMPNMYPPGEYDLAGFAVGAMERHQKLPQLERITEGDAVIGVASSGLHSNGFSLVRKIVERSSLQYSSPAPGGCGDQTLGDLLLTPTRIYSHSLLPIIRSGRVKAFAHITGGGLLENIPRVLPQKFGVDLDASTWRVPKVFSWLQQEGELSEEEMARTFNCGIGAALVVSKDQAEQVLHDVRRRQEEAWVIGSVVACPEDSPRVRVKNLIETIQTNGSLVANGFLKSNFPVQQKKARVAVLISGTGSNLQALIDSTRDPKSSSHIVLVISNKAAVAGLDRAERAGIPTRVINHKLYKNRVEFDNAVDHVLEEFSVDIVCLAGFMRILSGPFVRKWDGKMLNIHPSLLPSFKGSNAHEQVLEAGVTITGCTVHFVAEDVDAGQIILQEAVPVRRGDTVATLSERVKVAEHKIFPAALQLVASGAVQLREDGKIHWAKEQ

[12] = molecular target: T3, Trifunctional purine biosynthetic protein adenosine-3 (Homo sapiens, UniProt P22102)
T3 sequence (P22102 whole entry): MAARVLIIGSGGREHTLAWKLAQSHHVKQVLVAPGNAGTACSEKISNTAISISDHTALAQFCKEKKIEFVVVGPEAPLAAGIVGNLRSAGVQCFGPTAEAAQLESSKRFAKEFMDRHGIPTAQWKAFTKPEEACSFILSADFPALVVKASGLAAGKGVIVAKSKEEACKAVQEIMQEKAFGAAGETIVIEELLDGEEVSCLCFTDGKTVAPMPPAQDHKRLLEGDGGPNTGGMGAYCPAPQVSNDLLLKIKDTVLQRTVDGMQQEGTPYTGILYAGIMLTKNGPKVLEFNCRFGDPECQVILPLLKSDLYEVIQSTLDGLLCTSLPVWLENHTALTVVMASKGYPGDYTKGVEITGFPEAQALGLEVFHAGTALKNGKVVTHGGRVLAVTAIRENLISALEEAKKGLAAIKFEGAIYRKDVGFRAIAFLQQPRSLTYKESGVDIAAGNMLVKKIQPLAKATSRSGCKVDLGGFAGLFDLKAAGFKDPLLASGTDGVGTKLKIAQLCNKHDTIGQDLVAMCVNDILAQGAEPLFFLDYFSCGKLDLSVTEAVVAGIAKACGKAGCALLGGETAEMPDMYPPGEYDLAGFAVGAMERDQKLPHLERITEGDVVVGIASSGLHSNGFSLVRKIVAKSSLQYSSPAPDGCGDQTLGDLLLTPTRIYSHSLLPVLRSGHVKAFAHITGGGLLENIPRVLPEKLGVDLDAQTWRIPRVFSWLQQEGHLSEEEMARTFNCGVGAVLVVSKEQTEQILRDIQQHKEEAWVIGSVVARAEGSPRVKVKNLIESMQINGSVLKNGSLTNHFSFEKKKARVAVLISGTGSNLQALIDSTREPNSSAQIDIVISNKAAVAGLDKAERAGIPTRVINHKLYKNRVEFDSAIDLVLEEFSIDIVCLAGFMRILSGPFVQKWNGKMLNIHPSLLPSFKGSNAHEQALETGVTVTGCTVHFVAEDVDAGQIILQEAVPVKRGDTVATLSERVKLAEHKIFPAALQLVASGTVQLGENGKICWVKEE

[13] = cells; conditions: Cricetulus griseus, D4
[14] = system: IGROV-1; assay: Antiproliferative activity against human RFC and FRalpha expressing human IGROV1 cells
[15] = system: KB; assay: cells; conditions: Homo sapiens
[16] = cells; conditions: Cricetulus griseus, RT16
[17] = system: KB; assay: cells; conditions: Homo sapiens, read-out: INH

Sequence of Folate receptor beta (Homo sapiens) (P14207 17-230 limits assumed): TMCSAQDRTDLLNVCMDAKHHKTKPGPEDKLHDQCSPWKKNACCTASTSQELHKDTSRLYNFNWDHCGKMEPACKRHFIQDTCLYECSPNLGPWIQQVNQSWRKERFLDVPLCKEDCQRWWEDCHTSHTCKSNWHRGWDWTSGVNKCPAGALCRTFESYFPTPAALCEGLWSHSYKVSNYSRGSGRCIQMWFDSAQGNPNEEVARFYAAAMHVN
Sequence of Folate receptor alpha (Homo sapiens) (P15328 25-234 limits assumed): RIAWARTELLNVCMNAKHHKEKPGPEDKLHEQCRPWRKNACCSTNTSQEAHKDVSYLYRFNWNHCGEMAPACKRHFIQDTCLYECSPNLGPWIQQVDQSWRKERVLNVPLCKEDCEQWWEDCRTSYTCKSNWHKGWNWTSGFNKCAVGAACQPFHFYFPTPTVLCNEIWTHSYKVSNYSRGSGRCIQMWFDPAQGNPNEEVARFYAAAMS

| SMILES | inhibition [1] [%] | IC50 [2] [nM] | Activity [3] | Activity [4] | inhibition [5] [%] | IC50 [6] [nM] | IC50 [7] [nM] | IC50 [8] [nM] | IC50 [9] [nM] | IC50 [10] [nM] | IC50 [11] [nM] | further results |
| --- | --- | --- | --- | --- | --- | --- | --- | --- | --- | --- | --- | --- |
| CN(Cc1cnc2nc(N)nc(N)c2n1)c1ccc(C(=O)N[C@@H](CCC(=O)O)C(=O)O)cc1 [METHOTREXATE] | 60 |  |  |  |  |  |  |  |  |  |  |  |
| Nc1nc2[nH]c(CCCCCc3ccc(C(=O)N[C@@H](CCC(=O)O)C(=O)O)cc3)cc2c(=O)[nH]1 |  | > 1000 | Active | Active | < 20 | > 1000 | > 1000 | > 1000 | > 1000 | > 1000 | 2260 | IC50 [12]: 7.2 nM |
| Nc1nc(=O)c2c([nH]1)NCC(CNc1ccc(C(=O)N[C@@H](CCC(=O)O)C(=O)O)cc1)N2C=O (stereo partly specified) | 60 |  |  |  |  |  |  |  |  |  |  |  |
| Nc1nc2c(c(=O)[nH]1)C[C@@H](CCc1ccc(C(=O)N[C@@H](CCC(=O)O)C(=O)O)cc1)CN2 [LOMETREXOL] | 60 | 275 |  |  |  |  |  |  |  | 188 |  |  |
| Nc1nc2[nH]c(Cc3ccc(C(=O)N[C@@H](CCC(=O)O)C(=O)O)cc3)cc2c(=O)[nH]1 |  | > 1000 |  |  | < 20 | > 1000 | > 1000 | > 1000 | > 1000 | > 1000 | > 20000 | IC50 [13]: > 1000 nM; IC50 [14]: > 1000 nM; IC50 [15]: > 1000 nM; IC50 [16]: > 1000 nM; IC50 [12]: > 1000 nM |
| Cc1nc(=O)c2cc(CN(C)c3ccc(C(=O)N[C@@H](CCC(=O)O)C(=O)O)s3)ccc2[nH]1 [RALTITREXED] |  |  |  |  |  |  |  |  |  |  |  | inhibition at 1 µM [17]: > 99% |
| COc1cc(NCc2ccc3nc(N)nc(N)c3c2C)cc(OC)c1OC [TRIMETREXATE] |  | 6.1 |  |  |  |  |  |  | 8.6 |  |  |  |
| Nc1nc2[nH]c(CCCCCCc3ccc(C(=O)N[C@@H](CCC(=O)O)C(=O)O)cc3)cc2c(=O)[nH]1 |  | > 1000 | Active | Active | < 20 | > 1000 | > 1000 | > 1000 | > 1000 | > 1000 | 2510 | IC50 [13]: 198 nM; IC50 [14]: 309 nM; IC50 [16]: 162 nM; IC50 [12]: 8.6 nM |
| Nc1nc2[nH]c(CCCc3ccc(C(=O)N[C@@H](CCC(=O)O)C(=O)O)cc3)cc2c(=O)[nH]1 |  | > 1000 | Active | Active | < 20 | 448 | > 1000 | 304 | > 1000 | > 1000 | 2440 |  |
| Nc1nc2ccc3ccc(CNc4ccc5c(c4)CN([C@@H](CCC(=O)O)C(=O)O)C5=O)cc3c2c(=O)[nH]1 |  |  |  |  |  |  | 32 |  |  | > 1000 |  | IC50 [15]: 5.8 nM |
| Nc1nc2[nH]c(CCCCc3ccc(C(=O)N[C@@H](CCC(=O)O)C(=O)O)cc3)cc2c(=O)[nH]1 |  |  | Active | Active | < 20 | > 1000 | > 1000 | > 1000 | > 1000 | > 1000 | 150 | inhibition at 1 µM [17]: > 97% |
| Nc1nc2[nH]cc(CCc3ccc(C(=O)N[C@@H](CCC(=O)O)C(=O)O)cc3)c2c(=O)[nH]1 [PEMETREXED] | 60 |  |  |  |  |  |  |  | 200 |  |  |  |

Reference: ChEMBL document CHEMBL1156629, “Synthesis and discovery of high affinity folate receptor-specific glycinamide ribonucleotide formyltransferase inhibitors with antitumor activity” (J Med Chem, 2008)
